A short description of data set [1]: Cytotoxicity against LPS-induced mouse RAW264.7 cells assessed as cell survival up to 100 uM by MTT assay relative to control. The data set is classed as cell-based. Particulars: LPS-induced RAW264.7 cells, read-out: Survival. In outline:
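MTT viability assay on LPS-activated RAW264.7 cells, the same cells used for the NO assay; tested at concentrations up to 100 μM; triplicate experiments.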

The test system of a further data set is RAW264.7. As to the kind of experiment: Antiinflammatory activity in mouse RAW264.7 cells assessed as inhibition of LPS-induced nitric oxide production preincubated for 2 hrs followed by LPS stimulation measured after 18 hrs by Griess assay. The data set is classed as functional, cell-based. In outline: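 LPS-activated RAW264.7 macrophages; nitric oxide production measured and IC50 derived; L-NAME as positive control; triplicate experiments.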
On the technique in general: The Griess reaction detects nitrite, a stable product of nitric oxide.

Data on eight molecules can be found in ChEMBL document CHEMBL4004818, “Montagnuphilones A-G, Azaphilones from Montagnulaceae sp. DM0194, a Fungal Endophyte of Submerged Roots of Persicaria amphibia” (J Nat Prod, 2017).

One may read the IC50 as the concentration needed to halve the response being measured.

As to `Cc1cc(O)cc(O)c1C(=O)O[C@@H]1CC2=C(CO[C@@](O)(CCCO)C2)C(=O)[C@]1(C)O` (relative stereo), the viability in data set [1] worked out at 90%.
On to `Cc1cc(O)cc(O)c1C(=O)O[C@@H]1CC2=C(CO[C@](O)(CCC(=O)O)C2)C(=O)[C@]1(C)O` (relative stereo), for which the viability in data set [1] worked out at 90%.
Consider `Cc1cc(O)cc(O)c1C(=O)O[C@@]1(C)C(=O)C2=C(C=C(/C=C/CO)OC2)C[C@H]1O`, for which the viability in data set [1] amounted to 90%. In addition, the IC50 in the data set with RAW264.7 was 9.2 µM.
For `Cc1cc(O)cc(O)c1C(=O)O[C@@H]1CC2=C(COC(CCC(=O)O)=C2)C(=O)[C@]1(C)O` (relative stereo), in data set [1], the viability was determined as 90%. In the data set on RAW264.7, the IC50 was found to be 39.6 µM.
As for `Cc1cc(O)cc(O)c1C(=O)O[C@@H]1CC2=C(CO[C@@](O)(CCC(=O)O)C2)C(=O)[C@]1(C)O` (relative stereo), the viability in data set [1] is 90%.
Regarding `Cc1cc(O)cc(O)c1C(=O)O[C@@H]1CC2=C(CO[C@](O)(CCCO)C2)C(=O)[C@]1(C)O` (relative stereo), the viability in data set [1] stood at 90%. Moreover, the IC50 in the data set on RAW264.7 came out at 25.5 µM.
Take `Cc1cc(O)cc(O)c1C(=O)O[C@@H]1CC2=C(COC(/C=C/C(=O)O)=C2)C(=O)[C@]1(C)O` (relative stereo): the viability in data set [1] came out at 90%.
Consider `COC(=O)[C@@H](N)CCCNC(=N)N[N+](=O)[O-]` [L-NAME], for which the IC50 in the data set with RAW264.7 was 30.6 µM.
